This is an account of results in ChEMBL document CHEMBL1938385, “Identification of Trypanosoma brucei leucyl-tRNA synthetase inhibitors by pharmacophore- and docking-based virtual screening and synthesis” (Bioorg Med Chem, 2012).

Assay [1] can be described thus: Inhibition of Trypanosoma brucei LeuRS preincubated for 20 mins prior to reaction initiation by aminoacylation assay. An outline of the steps:
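Enzyme, compound, tRNA and 0.003 mCi/mL [¹⁴C]-leucine were incubated 20 min at 37 °C, then 4 mM ATP was added to start the reaction. Precipitated [¹⁴C]-Leu-tRNA^Leu on dried filter paper was measured by scintillation counting.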

A short description of assay [2]: Inhibition of Staphylococcus aureus LeuRS.
A short description of assay [3]: Inhibition of Escherichia coli LeuRS.
The nature of assay [4]: Inhibition of human LeuRS.

A value given as a limit tells only on which side of the number the result lay.

The term IC50 denotes the concentration needed to halve the response being measured. In assay [1], `COc1ccc(C(=O)C2=C(O)C(=O)N(CCc3c[nH]c4ccccc34)C2c2ccc(OC)cc2)cc1` (stereo unspecified) gave an IC50 of 334 µM. The same measure, in the same setting: the same measure for `CC(C)Cc1ccc(C2C(C(=O)c3ccc(F)cc3F)=C(O)C(=O)N2CCc2c[nH]c3ccccc23)cc1` (stereo unspecified): 175 µM; for `CCc1ccc(C2C(C(=O)c3ccc(OC)cc3)=C(O)C(=O)N2c2ccc(CNC(=O)OC(C)(C)C)cc2)cc1` (stereo unspecified): 102 µM; for `CCc1ccc(C2C(C(=O)c3ccc(OC)cc3)=C(O)C(=O)N2c2ccc(CN)cc2)cc1` (stereo unspecified): greater than 1000 µM. In assay [2], `CC[C@H](C)[C@H](N)C(=O)NS(=O)(=O)CC(=O)N[C@]1(C(=O)OC)[C@@H]2CN(C)C=C(C(N)=O)[C@@H]2C[C@@H]1O` registered a 50% inhibitory concentration (IC50) of 186 µM. In assay [1], `O=C(C1=C(O)C(=O)N(CCc2c[nH]c3ccccc23)C1c1ccc(Cl)cc1)c1ccc(F)cc1` (stereo unspecified) gave a half-inhibitory concentration (IC50) greater than 1000 µM. In the case of `CCc1ccc(C2C(C(=O)c3ccc(OC)cc3)=C(O)C(=O)N2Cc2ccc3c(c2)OCO3)cc1` (stereo unspecified), the IC50 in assay [1] turned out to be 174 µM.

Molecule `COc1ccc(C(=O)C2=C(O)C(=O)N(CCc3c[nH]c4ccccc34)C2c2ccc(C(C)C)cc2)cc1` (stereo unspecified) had a 50% inhibitory concentration (IC50) in assay [1] of 90.5 µM. Still for that read-out and setting: the same measure for `CCCCc1ccc(C2C(C(=O)c3ccc(OC)cc3)=C(O)C(=O)N2CCc2c[nH]c3ccccc23)cc1` (stereo unspecified): 43.9 µM; for `COc1ccc(C(=O)C2=C(O)C(=O)N(CCc3c[nH]c4ccccc34)C2c2ccc(F)cc2Br)cc1` (stereo unspecified): 110 µM. On the same count and under the same terms, under `CC(C)Cc1ccc(C2C(C(=O)c3ccc(Cl)cc3)=C(O)C(=O)N2CCc2c[nH]c3ccccc23)cc1` (stereo unspecified) stands 41 µM. The same measure, in the same setting: the same measure for `CCCCCC1C(C(=O)c2ccc(OC)cc2)=C(O)C(=O)N1CCc1c[nH]c2ccccc12` (stereo unspecified): 111 µM; for `O=C(C1=C(O)C(=O)N(CCc2c[nH]c3ccccc23)C1c1cccc(O)c1)c1ccc(Cl)cc1` (stereo unspecified): 588 µM; for `COc1ccc(C(=O)C2=C(O)C(=O)N(CCc3c[nH]c4ccccc34)C2c2ccc(C)cc2)cc1` (stereo unspecified): 117 µM.

For `CCc1ccc(C2C(C(=O)c3cccc4ccccc34)=C(O)C(=O)N2CCc2c[nH]c3ccccc23)cc1` (stereo unspecified), the IC50 in assay [1] is 80 µM.

With `CCc1ccc(C2C(C(=O)c3ccc(OC)cc3)=C(O)C(=O)N2Cc2ccc(C(=O)O)cc2)cc1` (stereo unspecified), 656 µM corresponded to half-maximal inhibition in assay [1] (IC50). For `COc1ccccc1C1C(C(=O)c2ccc(Cl)cc2)=C(O)C(=O)N1CCc1c[nH]c2ccccc12` (stereo unspecified), the IC50 in assay [1] worked out at 107 µM.

As for `CC[C@H](C)[C@H](N)C(=O)NS(=O)(=O)OC[C@H]1O[C@@H](c2nc(-c3ccccc3)ns2)[C@H](O)[C@@H]1O`, the 50% inhibitory concentration (IC50) is 1 µM in assay [3], greater than 20 µM in assay [2] and 200 µM in assay [4]. In assay [1], `COc1ccc(C(=O)C2=C(O)C(=O)N(CCc3c[nH]c4ccccc34)C2c2ccccc2)cc1` (stereo unspecified) returned an IC50 of 260 µM.

In the case of `COc1ccc(C(=O)C2=C(O)C(=O)N(CCc3c[nH]c4ccccc34)C2c2ccc(-c3ccccc3)cc2)cc1` (stereo unspecified), in assay [1], half-maximal inhibition (IC50) was put at 43.1 µM. For `CC[C@H](C)[C@H](N)C(=O)NS(=O)(=O)OCc1oc(-c2nc(-c3ccccc3)cs2)c(O)c1O`, the IC50 amounted to 0.0016 µM in assay [3] and 0.6 µM in assay [4]. As to `O=C(C1=C(O)C(=O)N(CCc2c[nH]c3ccccc23)C1c1ccccc1)c1ccc(F)cc1` (stereo unspecified), in assay [1], the IC50 is greater than 1000 µM. The same measure, in the same setting: the same measure for `CCc1ccc(C2C(C(=O)c3ccc(OC)cc3)=C(O)C(=O)N2CCCNC(=O)CC(C)C)cc1` (stereo unspecified): greater than 1000 µM; for `O=C(C1=C(O)C(=O)N(CCc2c[nH]c3ccccc23)C1c1cccc(F)c1)c1ccccc1` (stereo unspecified): greater than 1000 µM. The molecule `CC[C@H](C)[C@H](N)C(=O)NS(=O)(=O)CC(=O)O[C@H]1CC[C@H]2C(C(N)=O)=CN(C)C[C@@H]12` returned an IC50 in assay [2] of 0.42 µM. Consider `COc1ccc(C(=O)C2=C(O)C(=O)N(CCc3c[nH]c4ccccc34)C2c2ccc(C(F)(F)F)cc2)cc1` (stereo unspecified), for which the midpoint of inhibition in assay [1], the IC50, lay at 68.1 µM. That is a double-digit micromolar value.

Consider `CC(C)C[C@H](N)C(=O)NS(=O)(=O)OC[C@H]1O[C@@H](c2nc(-c3ccc(Oc4ccccc4)cc3)ns2)[C@H](O)[C@@H]1O`, for which the concentration for half-maximal inhibition (IC50) was 0.0016 µM in assay [3], 0.054 µM in assay [2] and 0.6 µM in assay [4]. `COc1ccc(C(=O)C2=C(O)C(=O)N(CCc3c[nH]c4ccccc34)C2c2ccc(CC(C)C)cc2)cc1` (stereo unspecified) showed an IC50 in assay [1] of 31.9 µM. For the molecule `COc1ccc(C(=O)C2=C(O)C(=O)N(CCc3c[nH]c4ccccc34)C2c2ccccc2OC)cc1` (stereo unspecified), the IC50 in assay [1] came out at 190 µM. This IC50 is about 6-fold higher than that of the molecule before.

For `COc1ccc(C(=O)C2=C(O)C(=O)N(CCc3c[nH]c4ccccc34)C2c2ccc(F)cc2)cc1` (stereo unspecified), in assay [1], the IC50 is 64.7 µM. This IC50 is about 2.9-fold lower than that of the molecule before. The same measure, in the same setting: the same measure for `COc1ccc(C(=O)C2=C(O)C(=O)N(CCc3c[nH]c4ccccc34)C2c2ccccc2Cl)cc1` (stereo unspecified): 125 µM. Take `CC(C)C[C@H](N)C(=O)NS(=O)(=O)OC[C@H]1O[C@@H](c2nc(CCc3cccc(Oc4ccccc4)c3)ns2)[C@H](O)[C@@H]1O`: the values for the IC50 in assay [3], in assay [2] and in assay [4] were 0.006 µM, 0.1 µM and 1.15 µM, respectively.

For the molecule `COc1ccc(C(=O)C2=C(O)C(=O)N(CCc3c[nH]c4ccccc34)C2c2ccc3ccccc3c2)cc1` (stereo unspecified), the IC50 in assay [1] stood at 85.5 µM. In other words, the double-digit micromolar range. On to `CC(C)C[C@H](N)C(=O)NS(=O)(=O)OC[C@H]1O[C@@H](c2nc(CCc3ccccc3)ns2)[C@H](O)[C@@H]1O`, for which the values for the IC50 in assay [3], in assay [2] and in assay [4] were less than 0.002 µM, 0.09 µM and 0.73 µM, respectively. The molecule `COc1ccc(C(=O)C2=C(O)C(=O)N(CCc3c[nH]c4ccccc34)C2c2ccccc2F)cc1` (stereo unspecified) had an IC50 in assay [1] of 269 µM.

`COc1ccc(C(=O)C2=C(O)C(=O)N(CCc3c[nH]c4ccccc34)C2c2ccc(Cl)cc2)cc1` (stereo unspecified) showed an IC50 in assay [1] of 86.9 µM.

With `CCc1ccc(C2C(C(=O)c3ccc(OC)cc3)=C(O)C(=O)N2CCCn2ccnc2)cc1` (stereo unspecified), the IC50 in assay [1] was found to be 716 µM. In assay [1], `CCc1ccc(C2C(C(=O)c3ccc(OC)cc3)=C(O)C(=O)N2CCc2c[nH]c3ccccc23)cc1` (stereo unspecified) displayed an IC50 of 71.4 µM. Turning to `COc1ccc(C(=O)C2=C(O)C(=O)N(CCc3c[nH]c4ccccc34)C2c2cccc(F)c2)cc1` (stereo unspecified), it took 170 µM to reach half-maximal inhibition in assay [1] (IC50).

The molecule `CCc1ccc(C2C(C(=O)c3ccc(OC)cc3)=C(O)C(=O)N2CCCNC(=O)OC(C)(C)C)cc1` (stereo unspecified) gave an IC50 in assay [1] of 269 µM. This IC50 is about 1.6-fold higher than that of the molecule before. On the same count and under the same terms, the same measure for `COc1ccc(C(=O)C2=C(O)C(=O)N(CCc3c[nH]c4ccccc34)C2c2ccc(C(C)(C)C)cc2)cc1` (stereo unspecified): 94.5 µM; for `CCc1ccc(C2C(C(=O)c3ccc(OC)cc3)=C(O)C(=O)N2CCCN)cc1` (stereo unspecified): greater than 1000 µM.
